In ChEMBL document CHEMBL4732057, “Design, synthesis and biological evaluation of second-generation benzoylpiperidine derivatives as reversible monoacylglycerol lipase (MAGL) inhibitors” (Eur J Med Chem, 2021) one finds IC50 and inhibition data, which are given here for four molecules.

For one experiment, the system named is Caov-3 cell line. Description: Antiproliferative activity against human CAOV3 cells as reduction in cell growth measured after 96 hrs by Celltiter-glo luminescent assay. It counts as functional, cell-based. The note with it: Caov-3, 96 h. The method in brief: (§1)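 Cell lines kept at 37 °C, 5% CO2; 5 × 10^2 cells per well, compound added the day after seeding at 200 to 0.02 µM. Viability read after 96 h by CellTiter-Glo luminescence. IC50 from logistic dose-response curves, in triplicate; error bars are SD.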
(In general: In ATP-based viability assays light output follows the ATP content of the culture.)

In experiment [1] the target is T1, Monoacylglycerol lipase ABHD6 (Homo sapiens, UniProt Q9BV23).
T1 sequence (Q9BV23 whole entry): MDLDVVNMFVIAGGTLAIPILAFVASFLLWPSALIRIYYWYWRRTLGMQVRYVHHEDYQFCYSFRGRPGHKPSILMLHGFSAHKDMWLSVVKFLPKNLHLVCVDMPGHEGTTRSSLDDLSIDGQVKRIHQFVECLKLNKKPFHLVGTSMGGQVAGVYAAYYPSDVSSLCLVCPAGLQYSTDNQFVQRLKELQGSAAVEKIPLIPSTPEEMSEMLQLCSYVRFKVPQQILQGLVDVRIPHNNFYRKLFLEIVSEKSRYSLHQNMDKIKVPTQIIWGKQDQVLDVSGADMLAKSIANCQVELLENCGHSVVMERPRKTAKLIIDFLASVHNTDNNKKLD
Briefly: Inhibition of human ABHD6 expressed in HEK293 cells using [3H]2-OG as substrate preincubated for 30 mins followed by substrate addition and measured after 5 mins by liquid scintillation spectroscopy. In kind it is cell-based. The method, boiled down: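 Homogenate (40 µg) of HEK293 cells stably transfected with human ABHD6 or ABHD12, preincubated with compound 30 min at 37 °C in […], 0.1% BSA, pH 7.6. 2-OG 10 µM added for 5 min at 37 °C. Stopped with CHCl3:MeOH; aqueous tritium counted; blanks and nontransfected HEK293 hydrolysis subtracted. Screening at 10 µM.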

For experiment [2], the target named is T2, Monoglyceride lipase (Mus musculus) (UniProt O35678).
T2 sequence (whole entry): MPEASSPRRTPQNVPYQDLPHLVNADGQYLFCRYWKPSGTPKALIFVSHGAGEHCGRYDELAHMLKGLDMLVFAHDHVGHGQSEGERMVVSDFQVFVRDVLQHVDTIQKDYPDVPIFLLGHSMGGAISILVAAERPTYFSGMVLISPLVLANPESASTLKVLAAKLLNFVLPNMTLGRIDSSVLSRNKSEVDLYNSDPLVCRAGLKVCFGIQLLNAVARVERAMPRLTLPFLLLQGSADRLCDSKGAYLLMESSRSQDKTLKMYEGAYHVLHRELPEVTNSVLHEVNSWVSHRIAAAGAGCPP
Description: Inhibition of MAGL in mouse brain membrane at 10 uM preincubated for 25 mins followed by TAMRA-FP labeling addition and measured after 5 mins by competitive ABPP based analysis. In kind it is cell membranes. The conditions noted are these: time 30.0 min. The method, boiled down: (§2)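 Mouse brain membranes, 4 mg/mL in PBS, preincubated 25 min at 25 °C with compound at 10 µM or a range of concentrations. Labelled 5 min with TAMRA-FP at 125 nM final. Proteins resolved on 11% SDS-PAGE and scanned for fluorescence.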

The target of experiment [3] is T3, Fatty-acid amide hydrolase 1 (Homo sapiens, UniProt O00519).
T3 sequence (O00519 whole entry): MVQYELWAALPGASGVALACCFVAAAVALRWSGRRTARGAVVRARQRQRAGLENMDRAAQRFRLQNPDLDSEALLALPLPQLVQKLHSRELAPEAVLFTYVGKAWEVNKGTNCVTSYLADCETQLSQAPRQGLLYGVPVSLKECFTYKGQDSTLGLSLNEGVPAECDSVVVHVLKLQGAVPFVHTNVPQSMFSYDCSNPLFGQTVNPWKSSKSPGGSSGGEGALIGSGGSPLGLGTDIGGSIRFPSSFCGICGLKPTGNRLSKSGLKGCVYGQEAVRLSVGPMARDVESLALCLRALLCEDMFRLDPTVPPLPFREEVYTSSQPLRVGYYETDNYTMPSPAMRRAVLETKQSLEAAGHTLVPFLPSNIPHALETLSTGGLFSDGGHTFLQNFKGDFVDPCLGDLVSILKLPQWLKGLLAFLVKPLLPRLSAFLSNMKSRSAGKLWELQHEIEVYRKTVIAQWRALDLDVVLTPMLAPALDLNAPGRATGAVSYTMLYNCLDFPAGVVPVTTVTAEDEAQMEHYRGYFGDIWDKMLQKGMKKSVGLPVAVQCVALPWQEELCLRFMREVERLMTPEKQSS
Briefly: Inhibition of FAAH in human U937 cells assessed as reduction in [3H]ethanolamine formation using [ethanolamine-1-3H]AEA as substrate incubated for 15 mins by liquid scintillation spectroscopy. It counts as cell-based, U-937. The method, boiled down:
(§3)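 Intact U937 cells (1.0 × 10^6) in Tris-HCl 10 mM, EDTA 1 mM, 0.1% BSA, pH 8, given compound at 37 °C. Then 15 min at 37 °C with shaking. MAGL: 10 µM 2-OG plus 0.5 nM [3H]2-OG. FAAH: 1 µM AEA plus 2 nM [3H]AEA. Aqueous-phase tritium counted; three experiments in triplicate.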

In experiment [4] the target is T4, Fatty-acid amide hydrolase 1 (Homo sapiens) (UniProt O00519).
T4 sequence (whole entry): T3 sequence (O00519 whole entry)
Description: Inhibition of FAAH in human U937 cells assessed as reduction in [3H]ethanolamine formation using [ethanolamine-1-3H]AEA as substrate at 10 uM incubated for 15 mins by liquid scintillation spectroscopy. In kind it is cell-based. The conditions noted are these: U-937. The method, boiled down:
as §3

Experiment [5] can be described thus: Antiproliferative activity against human PDAC-3 cells assessed as inhibition of cell growth incubated for 72 hrs by SRB assay. It counts as functional, cell-based. The note with it: PDAC-3, 72 h. The method in brief: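 Primary patient-derived PDAC-3 cells, cultured under 20 passages in RPMI-1640 with 10% NBCS. Compounds dissolved in DMSO and tested at 8 concentrations, 156.25 to 20 000 nM. Growth read by sulforhodamine-B assay.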
In general terms: The SRB assay estimates cell density from bound dye.

The subject of another experiment is SK-OV-3. Briefly: Antiproliferative activity against human SKOV3 cells as reduction in cell growth measured after 96 hrs by Celltiter-glo luminescent assay. In kind it is functional, cell-based. The conditions noted are these: SK-OV-3, 96 h. The method, boiled down: as §1
Experiment [6] deals with T5, Lysophosphatidylserine lipase ABHD12 (Mus musculus) (UniProt Q99LR1).
T5 sequence (whole entry): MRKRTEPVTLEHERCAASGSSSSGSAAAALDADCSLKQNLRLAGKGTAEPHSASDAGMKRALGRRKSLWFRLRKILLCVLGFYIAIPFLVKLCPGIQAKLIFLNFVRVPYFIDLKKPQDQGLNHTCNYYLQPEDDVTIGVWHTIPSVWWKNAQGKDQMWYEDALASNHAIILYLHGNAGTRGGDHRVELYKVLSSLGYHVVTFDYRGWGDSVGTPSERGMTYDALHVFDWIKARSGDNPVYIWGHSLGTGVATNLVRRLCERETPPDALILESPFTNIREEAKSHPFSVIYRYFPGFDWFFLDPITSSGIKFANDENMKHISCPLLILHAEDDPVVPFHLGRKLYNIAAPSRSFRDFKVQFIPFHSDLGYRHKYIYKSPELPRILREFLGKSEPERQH
Description: Inhibition of ABHD12 in mouse brain membrane up to 30 uM preincubated for 25 mins followed by TAMRA-FP labeling addition and measured after 5 mins by competitive ABPP based analysis. In kind it is cell membranes. The conditions noted are these: dose microM <=30, time 30.0 min. The method, boiled down:
as §2

Activity calls are given as the source filed them. No cut-off for these calls is given here. Where only a bound is given, the exact number is not on record here.

The IC50 is the concentration that inhibits the measured activity by half. In general, inhibition refers to how much of the control response was suppressed. `O=C(c1ccc(Sc2ccccc2)cc1)C1CCN(C(=O)c2cc(O)ccc2F)CC1`: the IC50 is 34 µM in the experiment with Caov-3 cell line; greater than 10 µM in experiment [1]; greater than 10 µM in experiment [3]; 9.28 µM in experiment [5]; 4.6 µM with SK-OV-3. Also, the inhibition entry in experiment [2] is “Active”. Besides, in experiment [4], the inhibition is less than 10%. Further, the inhibition entry in experiment [6] is “inactive”.

For `O=C(c1ccc(Cc2ccccc2)cc1)C1CCN(C(=O)c2cc(O)ccc2F)CC1`, the IC50 is 70 µM in the experiment with Caov-3 cell line; greater than 10 µM in experiment [1]; greater than 10 µM in experiment [3]; 12.5 µM in experiment [5]; 8 µM in the experiment on SK-OV-3. Moreover, the inhibition entry in experiment [2] is “Active”. For the same molecule, the inhibition in experiment [4] was less than 10%. For the same molecule, in experiment [6], the inhibition result is “inactive”.

With `O=C(c1ccc(Cc2ccccc2)cc1)C1CCN(C(=O)c2cc(O)c(F)cc2F)CC1`, the IC50 in the experiment on Caov-3 cell line is 44 µM; in experiment [1], greater than 10 µM; in experiment [3], greater than 10 µM; in experiment [5], 12 µM; in the experiment with SK-OV-3 it was 12 µM. In addition, in experiment [2], the inhibition entry was “Active”. Also, in experiment [4], the inhibition is 21%. Further, the inhibition entry in experiment [6] was “inactive”.

In the case of `O=C(c1ccc(Sc2ccccc2)cc1)C1CCN(C(=O)c2cc(O)c(F)cc2F)CC1`, the IC50 is 42 µM in the experiment on Caov-3 cell line; greater than 10 µM in experiment [1]; greater than 10 µM in experiment [3]; 14.6 µM in experiment [5]; 11 µM in the experiment with SK-OV-3. For the same molecule, the inhibition entry in experiment [2] was “Active”. For the same molecule, in experiment [4], the inhibition amounted to 22%. The inhibition result in experiment [6] is “inactive”.
